Entries after “also recorded” stand apart in the source; their conditions may differ.
Target: CK2α catalytic subunit (Homo sapiens, UniProt P68400)
Test: In vitro phosphorylation assay of CK2α with peptide substrate RRRADDSDDDDD
Type: biochemical
Conditions: substrate RRRADDSDDDDD
In short: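 Activity is expressed as % of no-peptide control, as the mean of at least three independent experiments. Full-length murine NBD1ΔF508 (389–673) tests were run at 350 μM ATP.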

Chain of CK2α catalytic subunit (P68400 whole entry): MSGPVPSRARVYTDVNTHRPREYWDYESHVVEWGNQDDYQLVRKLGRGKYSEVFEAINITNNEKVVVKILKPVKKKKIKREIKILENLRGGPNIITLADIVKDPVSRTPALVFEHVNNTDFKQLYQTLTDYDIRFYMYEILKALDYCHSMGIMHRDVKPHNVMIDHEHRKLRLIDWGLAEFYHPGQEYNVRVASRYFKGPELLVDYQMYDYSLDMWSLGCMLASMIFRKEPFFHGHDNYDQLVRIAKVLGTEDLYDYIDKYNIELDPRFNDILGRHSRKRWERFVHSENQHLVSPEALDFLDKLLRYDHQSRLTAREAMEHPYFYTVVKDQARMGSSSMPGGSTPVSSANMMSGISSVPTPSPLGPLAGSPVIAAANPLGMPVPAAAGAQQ

| Substance | onset of stimulation of CK2α catalytic activity (β-peptide alone) | inhibitory efficacy on CK2α (in words) (compared with the parent peptide) |
| --- | --- | --- |
| β-peptide: peptide reproducing the C-terminal segment of the CK2 β-subunit encompassing residues 182–203 (QFVPRLYGFKIHPMAYQLQLQA; UniProt P67870 182-203, looked up, fragment) [reference compound] | 50 µM |  |
| CFTRΔI507 peptide: CFTR(500–518) peptide with Ile^507 deleted (GTIKENIFGVSYDEYRYR) |  | loss in inhibitory efficacy; also recorded: unable to exert the same efficacy of the CFTRΔF508 peptide |

Reference: article PMC3026963 (The Biochemical journal, 2010)
